≈ marks a conversion by molar mass, not a printed value.
Columns and labels:
[1] = test system: Staphylococcus aureus; assay: Antibacterial activity against vancomycin/methicillin-susceptible Staphylococcus aureus Newman […] after 24 hrs by broth microdilution method; type: functional
Summary of the method: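 Broth microdilution in cation-adjusted Mueller-Hinton II broth. […] Each well received ~10^5 CFU of exponential-phase bacteria and was incubated at 37 °C for 24 h. MIC was taken as the lowest concentration giving complete growth inhibition, interpreted per CLSI.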

[2] = test system: Staphylococcus aureus; assay: Antibacterial activity against healthcare-associated methicillin-resistant/vancomycin-intermediate Staphylococcus aureus Mu50 after 24 hrs by broth microdilution method; type: functional; settings: Mu50, 24 h
Summary of the method: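 Broth microdilution in cation-adjusted Mueller-Hinton II broth. DMSO stocks were diluted in broth and twofold serially from 128 to 0.0625 μg/mL or lower. Each well was inoculated with ~10^5 CFU of exponential-phase bacteria and incubated at 37 °C for 24 h. MIC was the lowest concentration giving complete growth inhibition, read per CLSI. Growth controls contained broth plus DMSO.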

Compound	MIC90 [1]	MIC90 [2]
CCCCCCCCCCNCCN[C@@]1(C)C[C@H](O[C@H]2[C@H](Oc3c4cc5cc3Oc3ccc(cc3Cl)[C@@H](O)[C@@H](NC(=O)[C@@H](CC(C)C)NC)C(=O)N[C@@H](CC(N)=O)C(=O)N[C@H]5C(=O)N[C@H]3C(=O)N[C@H](C(=O)N[C@H](C(=O)O)c5cc(O)c(CNCCO[C@@H]6O[C@H](CO)[C@H](O)[C@H](O)[C@H]6O)c(O)c5-c5cc3ccc5O)[C@H](O)c3ccc(c(Cl)c3)O4)O[C@H](CO)[C@@H](O)[C@@H]2O)O[C@@H](C)[C@H]1O	0.5 µg/mL (≈ 0.268 µM)	2 µg/mL (≈ 1.07 µM)
CN[C@H](CC(C)C)C(=O)N[C@H]1C(=O)N[C@@H](CC(N)=O)C(=O)N[C@H]2C(=O)N[C@H]3C(=O)N[C@H](C(=O)N[C@H](C(=O)O)c4cc(O)c(CNCCCNC(=O)[C@H](O)[C@@H](O)[C@H](O)[C@H](O)CO)c(O)c4-c4cc3ccc4O)[C@H](O)c3ccc(c(Cl)c3)Oc3cc2cc(c3O[C@@H]2O[C@H](CO)[C@@H](O)[C@H](O)[C@H]2O[C@H]2C[C@](C)(NCc3ccc4c(c3)OCC4)[C@H](O)[C@H](C)O2)Oc2ccc(cc2Cl)[C@H]1O	4 µg/mL (≈ 2.17 µM)	8 µg/mL (≈ 4.33 µM)
CCCCCCCCCC(=O)N[C@@]1(C)C[C@H](O[C@H]2[C@H](Oc3c4cc5cc3Oc3ccc(cc3Cl)[C@@H](O)[C@@H](NC(=O)[C@@H](CC(C)C)NC)C(=O)N[C@@H](CC(N)=O)C(=O)N[C@H]5C(=O)N[C@H]3C(=O)N[C@H](C(=O)N[C@H](C(=O)O)c5cc(O)c(CNCCCNC(=O)[C@H](O)[C@@H](O)[C@H](O)[C@H](O)CO)c(O)c5-c5cc3ccc5O)[C@H](O)c3ccc(c(Cl)c3)O4)O[C@H](CO)[C@@H](O)[C@@H]2O)O[C@@H](C)[C@H]1O	32 µg/mL (≈ 17.1 µM)	64 µg/mL (≈ 34.3 µM)
C#Cc1ccc(CN[C@@]2(C)C[C@H](O[C@H]3[C@H](Oc4c5cc6cc4Oc4ccc(cc4Cl)[C@@H](O)[C@@H](NC(=O)[C@@H](CC(C)C)NC)C(=O)N[C@@H](CC(N)=O)C(=O)N[C@H]6C(=O)N[C@H]4C(=O)N[C@H](C(=O)N[C@H](C(=O)O)c6cc(O)c(CNCCCNC(=O)[C@H](O)[C@@H](O)[C@H](O)[C@H](O)CO)c(O)c6-c6cc4ccc6O)[C@H](O)c4ccc(c(Cl)c4)O5)O[C@H](CO)[C@@H](O)[C@@H]3O)O[C@@H](C)[C@H]2O)cc1	4 µg/mL (≈ 2.19 µM)	8 µg/mL (≈ 4.38 µM)
CN[C@H](CC(C)C)C(=O)N[C@H]1C(=O)N[C@@H](CC(N)=O)C(=O)N[C@H]2C(=O)N[C@H]3C(=O)N[C@H](C(=O)N[C@H](C(=O)O)c4cc(O)c(CN[C@H]5C(O)O[C@H](CO)[C@H](O)[C@@H]5O)c(O)c4-c4cc3ccc4O)[C@H](O)c3ccc(c(Cl)c3)Oc3cc2cc(c3O[C@@H]2O[C@H](CO)[C@@H](O)[C@H](O)[C@H]2O[C@H]2C[C@](C)(NCc3ccc(C#C[Si](C)(C)C)cc3)[C@H](O)[C@H](C)O2)Oc2ccc(cc2Cl)[C@H]1O (some centres undefined)	0.5 µg/mL (≈ 0.274 µM)	2 µg/mL (≈ 1.09 µM)
CCCCCCc1ccc(CN[C@@]2(C)C[C@H](O[C@H]3[C@H](Oc4c5cc6cc4Oc4ccc(cc4Cl)[C@@H](O)[C@@H](NC(=O)[C@@H](CC(C)C)NC)C(=O)N[C@@H](CC(N)=O)C(=O)N[C@H]6C(=O)N[C@H]4C(=O)N[C@H](C(=O)N[C@H](C(=O)O)c6cc(O)c(CNCCCNC(=O)[C@H](O)[C@@H](O)[C@H](O)[C@H](O)CO)c(O)c6-c6cc4ccc6O)[C@H](O)c4ccc(c(Cl)c4)O5)O[C@H](CO)[C@@H](O)[C@@H]3O)O[C@@H](C)[C@H]2O)cc1	0.12 µg/mL (≈ 0.0636 µM)	0.5 µg/mL (≈ 0.265 µM)
CN[C@H](CC(C)C)C(=O)N[C@H]1C(=O)N[C@@H](CC(N)=O)C(=O)N[C@H]2C(=O)N[C@H]3C(=O)N[C@H](C(=O)N[C@H](C(=O)O)c4cc(O)c(CNCCCNC(=O)[C@H](O)[C@@H](O)[C@H](O[C@@H]5O[C@H](CO)[C@H](O)[C@H](O)[C@H]5O)[C@H](O)CO)c(O)c4-c4cc3ccc4O)[C@H](O)c3ccc(c(Cl)c3)Oc3cc2cc(c3O[C@@H]2O[C@H](CO)[C@@H](O)[C@H](O)[C@H]2O[C@H]2C[C@](C)(NCc3ccc(-c4ccc(Cl)cc4)cc3)[C@H](O)[C@H](C)O2)Oc2ccc(cc2Cl)[C@H]1O	0.25 µg/mL (≈ 0.12 µM)	0.5 µg/mL (≈ 0.241 µM)

Source: ChEMBL document CHEMBL4052823, “Extra Sugar on Vancomycin: New Analogues for Combating Multidrug-Resistant Staphylococcus aureus and Vancomycin-Resistant Enterococci” (J Med Chem, 2018)
